According to ChEMBL document CHEMBL6134787, “Fexinidazole optimization: enhancing anti-leishmanial profile, metabolic stability and hERG safety” (RSC Med Chem, 2024):

How the values were obtained:
[1] = Metabolic stability in rat liver S9 fraction assessed as compound remaining at 20 uM measured after 32 mins in presence of NADP and GSH by HPLC analysis; assay type: ADME, subcellular; conditions: read-out: Stability
In short: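 Rat liver S9 (final 4 mg/mL) in 50 mM phosphate pH 7.4 with NADPH-regenerating system (0.3 mM NADP+, 5.3 mM glucose-6-phosphate, G6PDH), 10 mM MgCl2 and 5 mM EDTA. Pre-warmed 10 min at 37 °C, then 20 μM compound and 5.5 μM GSH added. Samples taken at 0, 16 and 32 min were quenched in ice-cold acetonitrile. HPLC (254/280 nm) peak area was expressed relative to 0 min.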

Leishmania braziliensis [2] = experiment: Antileishmanial activity against wild type Leishmania braziliensis UA847 promastigotes […] assessed as inhibition of parasite growth incubated for 72 hrs by automatic microtiter plate reader analysis; assay type: functional, organism-based
In short: (§1)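 Promastigotes were grown in Schneider's medium (4 mM glutamine, gentamicin, 10% heat-inactivated FBS, pH 6.9, 27 °C). Cells were seeded at 1.5 × 10^5/well and exposed to a concentration series for 72 h at 27 °C.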

RAW264.7 = experiment: Cytotoxicity against mouse RAW264.7 cells assessed as inhibition of cell growth incubated for 72 hrs by MTS assay; assay type: functional, cell-based; conditions: RAW264.7, 72 h
In short: (§2)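 Cells in DMEM + 10% heat-inactivated FBS with penicillin/streptomycin at 37 °C, 5% CO2. They were seeded at 1 × 10^4/well and incubated with a concentration series for 72 h at 37 °C. Viability was read by MTS/PMS assay at 490 nm and IC50 derived.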

[3] = Hepatotoxicity against mouse TAMH cells assessed as cell viability at 7.8 to 125 uM incubated for 24 to 48 hrs by MTT assay; assay type: toxicity, cell-based; conditions: dose lower 7.8 µM, time lower 24 hrs, dose upper 125 µM, time upper 48 hrs, read-out: Activity
In short: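 TAMH mouse liver cells in FCS-free DMEM/F12 with 5% PANEXIN NTA, 10 mM nicotinamide and gentamicin. Seeded at 20 000/well and attached 24 h at 37 °C, 5% CO2. DMSO-diluted compounds were applied for 24 or 48 h. MTT was added for 4 h, formazan dissolved in DMSO and A570 read. Viability was background-corrected and expressed relative to DMSO controls; mean ± SD, ≥3 experiments.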

Leishmania donovani [4] = experiment: Antileishmanial activity against wild type Leishmania donovani HU3 promastigotes […] assessed as inhibition of parasite growth incubated for 72 hrs by automatic microtiter plate reader analysis; assay type: functional, organism-based
Leishmania donovani [5] = experiment: Antileishmanial activity against miltefosine resistant Leishmania donovani HU3MILR40 promastigotes […] assessed as inhibition of parasite growth incubated for 72 hrs by automatic microtiter plate reader analysis; assay type: functional, organism-based
In short: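 Promastigote (free parasite) assay: Schneider's Drosophila medium with 4 mM glutamine, 25 μg mL−1 gentamicin, 10% heat-inactivated FBS, pH 6.9, 27 °C. 1.5 × 10^5 promastigotes per well exposed to a concentration series for 72 h at 27 °C.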

[6] = target: T1, Voltage-gated inwardly rectifying potassium channel KCNH2 (Homo sapiens, UniProt Q12809); experiment: Inhibition of human ERG stably overexpressed in HEK293 cells incubated for 30 mins by FLIPR assay; assay type: toxicity, cell-based; conditions: human, hek293, 0.5 h; time 30 min
[7] = Cytotoxicity against mouse L929 cells assessed as inhibition of cell growth incubated for 72 hrs by MTS assay; assay type: toxicity, cell-based; in short: as §2
Leishmania major = experiment: Antileishmanial activity against wild type Leishmania major FV1 promastigotes […] assessed as inhibition of parasite growth incubated for 72 hrs by automatic microtiter plate reader analysis; assay type: functional, organism-based; in short: as §1
Leishmania amazonensis [8] = experiment: Antileishmanial activity against wild type Leishmania amazonensis LV78 promastigotes […] assessed as inhibition of parasite growth incubated for 72 hrs by automatic microtiter plate reader analysis; assay type: functional, organism-based; in short: as §1
[9] = Metabolic stability in rat liver microsome assessed as compound remaining at 20 uM measured after 32 mins in presence of NADP and GSH by HPLC analysis; assay type: ADME; conditions: liver microsomes, read-out: Stability
In short: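 Rat liver microsomes (final 2 mg/mL) in 50 mM phosphate pH 7.4 with 0.3 mM NADP+, 5.3 mM glucose-6-phosphate, G6PDH, 10 mM MgCl2 and 5 mM EDTA. 20 μM compound added at 37 °C. Aliquots at 0, 16 and 32 min were quenched in ice-cold acetonitrile and centrifuged. HPLC peak area at 254/280 nm was expressed relative to 0 min.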

[10] = target: T1, Voltage-gated inwardly rectifying potassium channel KCNH2; experiment: (§3) Inhibition of human ERG stably overexpressed in HEK293 cells assessed as remaining activity at 6 uM incubated for 30 mins by FLIPR assay; assay type: toxicity, cell-based; conditions: hek293, 0.5 h, 6 µM
In short: (§4)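 HEK-293 cells stably expressing hERG, seeded at 60 000/well and grown 24 h. Compounds were added in DMSO (final 0.5%) and incubated 30 min in the dark. After 20 s baseline, Tl+ stimulus (3 mM) was added and fluorescence (ex 485/em 535 nm) recorded for 2.5 min.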

[11] = Hepatotoxicity against human HepG2 cells assessed as cell viability at 125 uM incubated for 48 hrs by MTT assay; assay type: toxicity, cell-based; conditions: HepG2 cells, read-out: Activity
In short: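 HEP-G2 cells in RPMI 1640 + 10% heat-inactivated FBS, penicillin/streptomycin. Seeded at 15 000/well and attached 24 h at 37 °C, 5% CO2. Compounds were serially diluted in DMSO, with 24 or 48 h exposure. MTT (2.5 mg/mL solution) was added for 4 h, formazan dissolved in DMSO and A570 read. Viability was background-corrected against DMSO-treated cell controls; mean ± SD, ≥3 experiments.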

Leishmania donovani [12] = experiment: Antileishmanial activity against miltefosine resistant Leishmania donovani HU3MILR40 amastigotes infected in mouse peritoneal macrophage assessed as inhibition of parasite growth incubated for 72 hrs by giemsa staining based analysis; assay type: functional, organism-based
In short: (§5)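 Mouse peritoneal macrophages in DMEM + 10% heat-inactivated FBS, penicillin/streptomycin; 1 × 10^5 cells per well on coverslips, adhered overnight at 37 °C, 5% CO2, non-adherent cells washed off. Infected overnight with late-log promastigotes at parasite:macrophage 40:1. Compound exposure 72 h at 37 °C; Giemsa stain, amastigotes per 100 macrophages counted, IC50 derived; means ± SD of 3–4 independent experiments.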

Leishmania braziliensis [13] = experiment: Antileishmanial activity against wild type Leishmania braziliensis UA847 amastigotes infected in mouse peritoneal macrophage assessed as inhibition of parasite growth incubated for 72 hrs by giemsa staining based analysis; assay type: functional, organism-based
In short: (§6)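 Mouse peritoneal macrophages (1 × 10^5/well on coverslips, DMEM + 10% heat-inactivated FBS, penicillin/streptomycin) adhered overnight at 37 °C, 5% CO2. They were infected overnight with late-log promastigotes at a 20:1 parasite:macrophage ratio. Cells were then treated with compound for 72 h at 37 °C and Giemsa-stained. Amastigotes per 100 macrophages were counted to derive IC50; mean ± SD of 3–4 independent experiments.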

[14] = Cytotoxicity against mouse peritoneal macrophage assessed as inhibition of cell growth incubated for 72 hrs by giemsa staining based analysis; assay type: toxicity; conditions: peritoneal macrophages
Leishmania amazonensis [15] = experiment: Antileishmanial activity against wild type Leishmania amazonensis LV78 amastigotes infected in mouse peritoneal macrophage assessed as inhibition of parasite growth incubated for 72 hrs by giemsa staining based analysis; assay type: functional, organism-based; in short: as §6
Leishmania donovani [16] = experiment: Antileishmanial activity against wild type Leishmania donovani HU3 amastigotes infected in mouse peritoneal macrophage assessed as inhibition of parasite growth incubated for 72 hrs by giemsa staining based analysis; assay type: functional, organism-based; in short: as §5
hERG (KCNH2) = hERG (KCNH2) (Homo sapiens, UniProt Q12809); experiment: as §3; assay type: toxicity, cell-based; conditions: HEK293 cells stably overexpressing hERG, read-out: Activity; in short: as §4
hERG (KCNH2), sequence (Q12809 whole entry): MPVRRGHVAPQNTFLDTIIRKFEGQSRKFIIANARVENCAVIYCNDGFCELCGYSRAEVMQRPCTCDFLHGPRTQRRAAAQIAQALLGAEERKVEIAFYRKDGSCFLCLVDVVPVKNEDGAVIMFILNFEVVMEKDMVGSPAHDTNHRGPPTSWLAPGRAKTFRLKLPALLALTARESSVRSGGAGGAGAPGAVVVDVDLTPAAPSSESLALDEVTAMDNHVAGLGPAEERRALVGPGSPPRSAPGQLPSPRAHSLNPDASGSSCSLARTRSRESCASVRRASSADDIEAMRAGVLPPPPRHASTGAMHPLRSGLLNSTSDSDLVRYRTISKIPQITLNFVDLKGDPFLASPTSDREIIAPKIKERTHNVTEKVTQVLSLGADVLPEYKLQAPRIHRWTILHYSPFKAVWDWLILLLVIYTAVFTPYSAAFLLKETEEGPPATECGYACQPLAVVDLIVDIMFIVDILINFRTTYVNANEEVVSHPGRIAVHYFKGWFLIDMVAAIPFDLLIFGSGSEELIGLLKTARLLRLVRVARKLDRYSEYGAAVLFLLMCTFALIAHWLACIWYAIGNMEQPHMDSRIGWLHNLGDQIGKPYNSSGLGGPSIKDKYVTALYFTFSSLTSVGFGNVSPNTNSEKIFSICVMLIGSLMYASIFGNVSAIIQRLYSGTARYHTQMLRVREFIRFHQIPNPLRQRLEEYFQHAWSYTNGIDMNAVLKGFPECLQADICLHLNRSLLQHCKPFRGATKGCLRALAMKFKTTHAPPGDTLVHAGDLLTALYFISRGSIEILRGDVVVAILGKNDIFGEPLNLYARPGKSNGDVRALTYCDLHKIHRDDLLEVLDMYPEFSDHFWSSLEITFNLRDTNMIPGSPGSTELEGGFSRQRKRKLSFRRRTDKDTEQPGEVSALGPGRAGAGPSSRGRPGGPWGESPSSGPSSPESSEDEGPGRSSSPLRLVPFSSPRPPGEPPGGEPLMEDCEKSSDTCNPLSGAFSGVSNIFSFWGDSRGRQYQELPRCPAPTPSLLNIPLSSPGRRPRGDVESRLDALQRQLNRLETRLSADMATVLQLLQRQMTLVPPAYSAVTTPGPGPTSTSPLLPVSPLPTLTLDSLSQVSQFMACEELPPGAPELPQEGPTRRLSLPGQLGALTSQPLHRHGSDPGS

T1 sequence (Q12809 whole entry): as above

| Compound | remaining at 32 min, 20 µM [1] [%] | IC50 (Leishmania braziliensis [2]) [µM] | IC50 (RAW264.7) [µM] | viability at up to 125 µM [3] [%] | IC50 (Leishmania donovani [4]) [µM] | IC50 (Leishmania donovani [5]) [µM] | IC25 [6] [µM] | IC50 at 72 h [7] [µM] | IC50 (Leishmania major) [µM] | IC50 (Leishmania amazonensis [8]) [µM] | remaining at 32 min, 20 µM [9] [%] | inhibition (INH) [10] | viability at 48 h, 125 µM [11] [%] | IC50 (Leishmania donovani [12]) [µM] | IC50 (Leishmania braziliensis [13]) [µM] | IC50 at 72 h [14] [µM] | IC50 (Leishmania amazonensis [15]) [µM] | IC50 (Leishmania donovani [16]) [µM] | activity at 0.5 h, 6 µM (hERG (KCNH2)) [%] |
| --- | --- | --- | --- | --- | --- | --- | --- | --- | --- | --- | --- | --- | --- | --- | --- | --- | --- | --- | --- |
| CSc1ccc(OCc2ncc(C#N)n2C)cc1 | 82.6 | > 20 | > 99.8 | > 50 | > 20 | > 20 | 27.1 | > 100 | > 20 | > 20 | 8.2 |  |  |  |  |  |  |  |  |
| CSc1ccc(NC(=O)c2ncc([N+](=O)[O-])[nH]2)cc1 | 68.2 | > 20 | > 68.7 | 56 | > 20 | > 13.9 | > 12.5 | 84.7 | > 20 | > 20 | 18.4 | Not_active |  |  |  |  |  |  |  |
| CS(=O)(=O)c1ccc(OCC2Cn3cc([N+](=O)[O-])nc3O2)cc1 (configuration not stated) | 100 | > 20 | > 100 | > 50 | > 20 | 4.5 | 15.2 | > 100 | > 20 | > 20 | 100 |  |  |  |  |  |  |  |  |
| Cn1c([N+](=O)[O-])cnc1CCc1ccc(S(C)(=N)=O)cc1 (configuration not stated) | 100 | > 20 | > 100 | > 50 | > 20 | > 20 | 49.4 | > 100 | 11.8 | > 20 | 100 |  |  |  |  |  |  |  |  |
| C[S+]([O-])c1ccc(C(=O)Nc2ccc3c(c2)B(O)OC3(C)C)cc1 (configuration not stated) | 100 | > 20 | > 100 | > 50 | > 16.8 | > 20 | 25.7 | > 100 | > 20 | > 20 | 95.2 | Not_active | 54.2 |  |  |  |  |  |  |
| Cn1c([N+](=O)[O-])cnc1C(=O)Nc1ccc(F)cc1C(F)(F)F | 100 | 2.3 | > 100 | > 50 | 8.1 | 12.2 | > 6.2 | > 100 | 1.2 | 4.5 | 100 |  |  | > 10 | > 10 | > 100 | > 10 | > 10 |  |
| CSc1ccc(CCc2ncc([N+](=O)[O-])n2C)cc1 | 47.5 | 17.5 | > 91.7 | > 50 | 12.5 | 7.1 | 9.8 | > 100 | 9.1 | 27.2 | 0 |  |  |  |  |  |  |  | 64 |
| CSc1ccc(C(=O)Nc2ccc3c(c2)B(O)OC3(C)C)cc1 | 61.3 | 4.4 | 73.6 | > 50 | 11.9 | 15.4 | > 6.2 | > 100 | 3.9 | 3.6 | 8 |  | 54 | > 10 | > 10 | > 100 | > 10 | > 10 | 66 |
| CSc1ccc(Cn2ccn3cc([N+](=O)[O-])nc3c2=O)cc1 | 100 | > 20 | 48.1 | > 50 | > 16.6 | > 20 | > 2 | > 57.5 | 8.9 | > 20 | 93.1 |  |  |  |  |  |  |  |  |
| CSc1ccc(NC(=O)c2ncc([N+](=O)[O-])n2C)cc1 | 6.9 | > 20 | > 100 | > 50 | > 20 | > 20 | > 3.1 | > 100 | 6.5 | > 20 | 0 |  |  |  |  |  |  |  |  |
| Cn1c([N+](=O)[O-])cnc1COc1ccc(S(C)(=N)=O)cc1 (configuration not stated) | 100 | 9.6 | > 100 | > 50 | 12.2 | 12.3 | > 100 | > 100 | 2.7 | 14.6 | 100 | Not_active |  |  |  |  |  |  |  |
| Cn1c([N+](=O)[O-])cnc1C(=O)N1CCS(=O)(=O)CC1 | 100 | 12.2 | > 100 | > 50 | 7.5 | 13.7 | > 6.2 | > 100 | 3.4 | 13.3 | 100 |  |  |  |  |  |  |  |  |
| CSc1ccc(NCc2ncc([N+](=O)[O-])n2C)cc1 | 73.4 | > 20 | > 100 | > 50 | > 20 | 11.9 | 3.1 | > 100 | 9.5 | > 20 | 0 |  |  |  |  |  |  |  | 48 |
| COc1ccc(Cn2ccn3cc([N+](=O)[O-])nc3c2=O)cc1 | 100 | > 20 | > 100 | > 50 | > 12.4 | > 18.5 | > 2 | > 100 | 6.9 | > 20 | 100 |  |  |  |  |  |  |  |  |
